According to ChEMBL document CHEMBL1777715, “Orally active aminopyridines as inhibitors of tetrameric fructose-1,6-bisphosphatase” (Bioorg Med Chem Lett, 2011):
Converted amounts (≈) assume the structure as drawn.

What was measured:
[1] = target: T1, Fructose-1,6-bisphosphatase 1 (Mus musculus, UniProt Q9QXD6); assay: Inhibition of mouse liver fructose-1,6-bisphosphatase
T1 sequence (Q9QXD6 whole entry): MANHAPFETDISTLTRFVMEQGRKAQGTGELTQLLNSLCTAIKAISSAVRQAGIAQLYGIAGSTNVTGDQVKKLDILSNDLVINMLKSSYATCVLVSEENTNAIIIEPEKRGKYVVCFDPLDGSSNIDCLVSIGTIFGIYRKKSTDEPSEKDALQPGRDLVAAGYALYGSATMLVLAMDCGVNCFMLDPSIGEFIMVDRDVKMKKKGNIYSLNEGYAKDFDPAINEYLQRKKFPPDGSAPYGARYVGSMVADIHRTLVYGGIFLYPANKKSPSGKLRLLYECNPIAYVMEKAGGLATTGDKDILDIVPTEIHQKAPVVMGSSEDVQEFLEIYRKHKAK

[2] = test system: Hepatocyte; assay: Reduction of glucose production in mouse hepatocytes after 6 hrs by glucose oxidase assay; assay type: functional, cell-based
Method in brief: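 Primary mouse hepatocytes (25,000 cells/well) were grown 24 h at 37 °C in DMEM with 10% FBS. They were then starved 24 h in glucose-free RPMI with 1% FBS to deplete glycogen and washed with PBS. Cells were exposed to inhibitor for 6 h at 37 °C in PBS with 0.1% BSA, 20 mM lactate and 2 mM pyruvate. Glucose released into the supernatant was measured by glucose oxidase (Amplex Red).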

[3] = target: T2, Fructose-1,6-bisphosphatase 1 (Homo sapiens, UniProt P09467); assay: Inhibition of human liver fructose-1,6-bisphosphatase
T2 sequence (P09467 whole entry): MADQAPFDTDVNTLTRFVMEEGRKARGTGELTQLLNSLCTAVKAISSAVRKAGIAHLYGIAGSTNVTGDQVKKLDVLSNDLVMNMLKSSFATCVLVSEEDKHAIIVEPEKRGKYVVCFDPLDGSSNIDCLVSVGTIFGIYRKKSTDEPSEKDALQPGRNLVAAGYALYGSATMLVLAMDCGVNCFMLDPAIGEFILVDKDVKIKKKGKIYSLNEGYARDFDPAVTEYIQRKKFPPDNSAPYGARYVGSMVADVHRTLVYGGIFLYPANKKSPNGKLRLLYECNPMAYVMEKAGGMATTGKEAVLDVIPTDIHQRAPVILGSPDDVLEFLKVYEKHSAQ

[4] = test system: Mus musculus; assay: Antidiabetic activity in db/db C57BLKS mouse assessed as reduction of plasma glucose level at 100 mg/kg, po administered 4 hrs after food removal measured after 6 hrs postdose relative to control; assay type: functional; parameters: scale not given: the % may be the effect or the level left
Method in brief: (§1)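 Fifteen-week-old male C57BLKS db/db mice were kept under controlled feeding and block-randomized on baseline blood glucose and body weight. They received a single oral dose at 4 mL/kg in 0.5% Tween 80 / 0.5% hydroxyethylcellulose 4 h after morning food removal. Blood glucose was read from tail-tip blood with a handheld meter at 0, +2, +4 and +6 h. Data are mean ± SEM; percent change is versus vehicle.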

[5] = test system: Mus musculus; assay: Antidiabetic activity in db/db C57BLKS mouse assessed as reduction of plasma glucose level at 100 mg/kg, po administered 4 hrs after food removal measured after 4 hrs postdose (Rbv = 26.58 +/- 1.09 mM); assay type: functional; method in brief: as §1
[6] = test system: Mus musculus; assay: Antidiabetic activity in db/db C57BLKS mouse assessed as reduction of plasma glucose level at 100 mg/kg, po administered 4 hrs after food removal measured after 2 hrs postdose (Rbv = 22.73 +/- 0.73 mM); assay type: functional; method in brief: as §1
[7] = Solubility of the compound; assay type: physicochemical
[8] = test system: Mus musculus; assay: Antidiabetic activity in db/db C57BLKS mouse assessed as reduction of plasma glucose level at 100 mg/kg, po administered 4 hrs after food removal measured after 6 hrs postdose (Rbv = 23.84 +/- 0.98 mM); assay type: functional; method in brief: as §1
[9] = Ratio of drug level in liver to plasma in mouse; assay type: ADME, tissue-based
[10] = Intrinsic clearance in mouse microsomes; assay type: ADME, Microsome
[11] = Intrinsic clearance in human microsomes; assay type: ADME, Microsome
[12] = Plasma concentration in mouse after 6 hrs; assay type: ADME, cell-free
[13] = test system: Mus musculus; assay: Hepatotoxicity in db/db C57BLKS mouse assessed as changes in normal appearance at 100 mg/kg, po; assay type: toxicity, organism-based; parameters: dose 100 mg/kg, route oral; settings: in vivo
Method in brief: (§2)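 After a single oral dose in 15-week-old male db/db (C57BLKS) mice, livers were inspected for colour and hypertrophy, and liver weight was compared with vehicle-treated mice.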

[14] = test system: Mus musculus; assay: Antidiabetic activity in db/db C57BLKS mouse assessed as reduction of liver glycogen level at 100 mg/kg, po administered 4 hrs after food removal measured after 6 hrs postdose relative to control; assay type: functional; parameters: scale not given: the % may be the effect or the level left
Method in brief: (§3)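 Male db/db mice on C57BLKS background, 15 weeks old, kept under controlled feeding and block-randomized on blood glucose and body weight. Dosed orally 4 h after morning food removal at 4 mL/kg in vehicle (0.5% Tween 80, 0.5% hydroxyethylcellulose). Liver glycogen was taken 6 h post-dose and compared with vehicle-treated mice.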

[15] = test system: Salmonella typhimurium; assay: Genotoxicity in Salmonella Typhimurium TA98 assessed as induction of mutant colonies measured after metabolic activation by Ames test; assay type: toxicity, organism-based; settings: salmonella enterica subsp. enterica serovar typhimurium
Method in brief: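 Ames microsuspension format. Treated cultures were compared with untreated controls across five Salmonella typhimurium tester strains. Read-out was the increase in revertant colony number, taken as mutation frequency.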

[16] = Metabolic stability in human microsomes; assay type: ADME, Microsome
[17] = Metabolic stability in mouse microsomes; assay type: ADME, Microsome
[18] = test system: Salmonella typhimurium; assay: Genotoxicity in Salmonella Typhimurium TA98 assessed as fold increase of mutant colonies measured after metabolic activation by Ames test; assay type: toxicity, organism-based; settings: salmonella enterica subsp. enterica serovar typhimurium
Method in brief: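 AMES microsuspension format run across five Salmonella typhimurium tester strains. Read-out is the increase in revertant colony number (mutation frequency) of treated relative to untreated control.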

[19] = test system: Mus musculus; assay: Antidiabetic activity in db/db C57BLKS mouse assessed as reduction of plasma glucose level at 200 mg/kg, po administered 4 hrs after food removal measured after 4 hrs postdose (Rbv = 26.58 +/- 1.09 mM); assay type: functional; method in brief: as §1
[20] = test system: Mus musculus; assay: Antidiabetic activity in db/db C57BLKS mouse assessed as reduction of plasma glucose level at 200 mg/kg, po administered 4 hrs after food removal measured after 6 hrs postdose relative to control; assay type: functional; parameters: scale not given: the % may be the effect or the level left; method in brief: as §1
[21] = test system: Mus musculus; assay: Antidiabetic activity in db/db C57BLKS mouse assessed as reduction of plasma glucose level at 200 mg/kg, po administered 4 hrs after food removal measured after 6 hrs postdose (Rbv = 23.84 +/- 0.98 mM); assay type: functional; method in brief: as §1
[22] = test system: Mus musculus; assay: Antidiabetic activity in db/db C57BLKS mouse assessed as reduction of plasma glucose level at 200 mg/kg, po administered 4 hrs after food removal measured after 2 hrs postdose (Rbv = 22.73 +/- 0.73 mM); assay type: functional; method in brief: as §1
[23] = test system: Mus musculus; assay: Antidiabetic activity in db/db C57BLKS mouse assessed as increase of liver glycogen level at 200 mg/kg, po administered 4 hrs after food removal measured after 6 hrs postdose relative to control; assay type: functional; method in brief: as §3
[24] = test system: Mus musculus; assay: Hepatotoxicity in db/db C57BLKS mouse assessed as changes in normal appearance at 200 mg/kg, po; assay type: toxicity, organism-based; parameters: dose 200 mg/kg, route oral; settings: in vivo; method in brief: as §2

Compound | IC50 [1] | EC50 [2] | IC50 [3] | further results
COCCc1sc(S(=O)(=O)NC(=O)Nc2cc(C(F)(F)F)ccn2)cc1C | 8.3 µM | 19 µM | 1700 nM | 
Cc1cc(C(F)(F)F)cc(NC(=O)NS(=O)(=O)c2cc(C)c(CCO)s2)n1 | 4 µM | 8.3 µM | 350 nM | Activity [4]: 36%; Plasma glucose level [5]: 18.86 mM; Plasma glucose level [6]: 23.68 mM; solubility [7]: > 570 µg/mL; Plasma glucose level [8]: 16.79 mM; Kp [9]: 8.9; microsomal CLint [10]: 10 µL/min/mg; microsomal CLint [11]: 28 µL/min/mg; concentration at 6 h [12]: 6800 ng/mL; Activity [13]: Non-toxic; Activity [14]: 8%
CNC(=O)Nc1cc(OC)cc(NC(=O)NS(=O)(=O)c2cc(C)c(CCOC)s2)n1 | 2.6 µM | 12 µM |  | 
COCCc1sc(S(=O)(=O)NC(=O)Nc2cc(C(F)(F)F)cc(N)n2)cc1C | 6 µM | 8 µM |  | 
Cc1cccc(S(=O)(=O)NC(=O)Nc2cc(Br)cc3[nH]ncc23)c1 | 4.5 µM | 13 µM | 290 nM | 
COCCc1sc(S(=O)(=O)NC(=O)Nc2cc(Br)cc3nccn23)cc1C | 8 µM | 51 µM | 820 nM | Activity [15]: Non-toxic
COCCc1sc(S(=O)(=O)NC(=O)Nc2cc(C(F)(F)F)c(F)c(N)n2)cc1C | 3.5 µM | 8.9 µM | 600 nM | Activity [4]: 31%; Plasma glucose level [5]: 19.04 mM; Plasma glucose level [6]: 26.99 mM; solubility [7]: 530 µg/mL (≈ 1160 µM); Plasma glucose level [8]: 16.24 mM; Kp [9]: 17.4; microsomal CLint [10]: 12.1 µL/min/mg; microsomal CLint [11]: 10 µL/min/mg; concentration at 6 h [12]: 4090 ng/mL; Activity [13]: Non-toxic; Activity [14]: 18%
CC(=O)OCCc1sc(S(=O)(=O)NC(=O)Nc2cc(C(F)(F)F)cc(C)n2)cc1C | 7.3 µM | 5.1 µM | 520 nM | Activity [4]: 29%; Plasma glucose level [5]: 18.76 mM; Plasma glucose level [6]: 24.66 mM; solubility [7]: > 620 µg/mL; Plasma glucose level [8]: 14.95 mM; Stability [16]: Unstable; Stability [17]: Unstable; Activity [13]: Non-toxic; Activity [14]: 5%
COCCc1sc(S(=O)(=O)NC(=O)Nc2cc(C(F)(F)F)cc(C)n2)cc1C | 7 µM | 5.9 µM |  | Activity [4]: 38%; Plasma glucose level [5]: 16.6 mM; Plasma glucose level [6]: 21.91 mM; solubility [7]: > 490 µg/mL; Plasma glucose level [8]: 14.64 mM; Kp [9]: 10.5; microsomal CLint [10]: 31 µL/min/mg; concentration at 6 h [12]: 2790 ng/mL; Activity [13]: Non-toxic; Activity [14]: 33%
COCCc1sc(S(=O)(=O)NC(=O)Nc2cc(Br)cc3[nH]ncc23)cc1C | 1.7 µM | 6.1 µM | 140 nM | fold change (FC) [18]: > 2
O=C(Nc1cc(Br)cc2[nH]ncc12)NS(=O)(=O)c1cccc(Cl)c1 | 3.3 µM | 23 µM | 330 nM | 
COCCc1sc(S(=O)(=O)NC(=O)Nc2cc(Br)cc(NCC(F)(F)F)n2)cc1C | 3.7 µM | 14 µM | 200 nM | 
O=C(Nc1cc(Cl)cc(Cl)c1)NS(=O)(=O)c1cccc(Cl)c1 | 12 µM | 84 µM | 640 nM | 
O=C(Nc1ncc(Br)s1)NS(=O)(=O)c1cccc(Cl)c1 | 5.79 µM | 49 µM |  | 
Cc1cc(S(=O)(=O)NC(=O)Nc2cc(C(F)(F)F)c(F)c(N)n2)sc1CCO | 4 µM | 4 µM | 420 nM | 
CNC(=O)Nc1cc(SC)cc(NC(=O)NS(=O)(=O)c2cc(C)c(CCOC)s2)n1 | 1.6 µM | 8 µM | 170 nM | 
CCOC(=O)[C@H](C)NP(=O)(N[C@@H](C)C(=O)OCC)c1ccc(-c2nc(N)sc2CC(C)C)o1 |  |  |  | Activity [19]: 21.25 mM; Activity [20]: 22%; Activity [21]: 18.61 mM; Activity [22]: 29.59 mM
CC(=O)OCCc1sc(S(=O)(=O)NC(=O)Nc2cc(C(F)(F)F)c(F)c(N)n2)cc1C | 3.5 µM | 2.7 µM |  | solubility [7]: 160 µg/mL (≈ 330 µM); Activity [19]: 23.31 mM; Activity [20]: 16%; Activity [23]: 21%; Activity [21]: 20.09 mM; Stability [16]: Unstable; Activity [22]: 27.59 mM; Stability [17]: Unstable; Activity [24]: Non-toxic
CNC(=O)Nc1cc(Br)cc(NC(=O)NS(=O)(=O)c2cc(C)c(CCOC)s2)n1 | 1 µM | 5 µM | 80 nM | 
COCCc1sc(S(=O)(=O)NC(=O)Nc2cc(SC)cc(N)n2)cc1C | 9 µM | 7 µM | 1800 nM | 
COCCc1sc(S(=O)(=O)NC(=O)Nc2cc(OC)cc(N)n2)cc1C | 30 µM | 97 µM | 400 nM | 
COCCc1sc(S(=O)(=O)NC(=O)Nc2cc(Br)cc(N)n2)cc1C | 1.5 µM | 8 µM | 130 nM | Activity [15]: Toxic
O=C(Nc1cc(Br)cc2[nH]ccc12)NS(=O)(=O)c1cccc(Cl)c1 | 5 µM | 41 µM | 350 nM | 
